Reference: ChEMBL document CHEMBL1126969, “Antipsoriatic anthrones with modulated redox properties. 1. Novel 10-substituted 1,8-dihydroxy-9(10H)-anthracenones as inhibitors of 5-lipoxygenase” (J Med Chem, 1993)

Tests used:
[1] = Deoxyribose-damaging property as a measure of hydroxyl-radical formation (uM test compound)
[2] = target: T1, Arachidonate 5-lipoxygenase (Bos taurus, UniProt Q9BEG3); experiment: Inhibitory activity against 5-lipoxygenase (inhibition of 5-HETE and LTB4 biosynthesis) in bovine polymorphonuclear leukocytes (PMNL).; assay type: cell-based
T1 sequence (Q9BEG3 whole entry): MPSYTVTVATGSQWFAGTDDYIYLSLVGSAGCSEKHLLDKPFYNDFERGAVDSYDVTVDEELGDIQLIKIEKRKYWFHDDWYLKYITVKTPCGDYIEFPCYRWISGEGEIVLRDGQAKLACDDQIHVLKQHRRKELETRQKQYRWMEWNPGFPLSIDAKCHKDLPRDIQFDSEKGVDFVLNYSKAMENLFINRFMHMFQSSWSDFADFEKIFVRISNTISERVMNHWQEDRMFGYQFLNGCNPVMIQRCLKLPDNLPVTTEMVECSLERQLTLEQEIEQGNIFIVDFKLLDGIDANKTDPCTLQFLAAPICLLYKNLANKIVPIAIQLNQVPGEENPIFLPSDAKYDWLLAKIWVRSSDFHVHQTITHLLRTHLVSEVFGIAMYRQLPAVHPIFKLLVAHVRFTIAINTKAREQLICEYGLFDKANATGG

[3] = Reducing activity against 2,2-diphenyl-1-picrylhydrazyl; assay type: ADME
[4] = target: T2, Arachidonate 5-lipoxygenase (Bos taurus) (UniProt Q9BEG3); experiment: Inhibitory activity against 5-lipoxygenase (inhibition of 5-HETE and LTB4 biosynthesis) in bovine polymorphonuclear leukocytes (PMNL) at 30 uM; assay type: cell-based
T2 sequence (whole entry): T1 sequence (Q9BEG3 whole entry)
Outline: (§1)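 Bovine PMNL from EDTA blood, platelets removed, 1×10^7 cells/mL in PBS pH 7.4. Compound (DMSO, 0.4% final) preincubated 15 min at 37 °C, then stimulated with CaCl2 2 mM and A23187 20 μM for 10 min. Stopped with methanol/acetonitrile containing NDGA and PGB2 marker. LTB4 (280 nm) and 5-HETE (232 nm) quantified by RP-HPLC against internal and external standards.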

[5] = (§2) Deoxyribose-damaging property as a measure of hydroxyl-radical formation (uM of malondialdehyde/mmol of deoxyribose released by 75 uM test compound)
Outline: (§3)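 2-Deoxy-D-ribose (2 mM) with FeCl3 (0.1 mM) in 30 mM KH2PO4-KOH buffer pH 7.4, compound at 75 μM final (acetonitrile vehicle, fresh stocks), 2 h at 37 °C. TBA/trichloroacetic acid added, heated 100 °C 15 min, acidified, extracted into butanol, A532 read. Calibrated against malondialdehyde standard; expressed as μmol MDA/mmol deoxyribose.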

[6] = target: T2, Arachidonate 5-lipoxygenase (Bos taurus); experiment: Inhibitory activity against 5-lipoxygenase (inhibition of 5-HETE and LTB4 biosynthesis) in bovine polymorphonuclear leukocytes (PMNL); assay type: cell-based; details: concentration not given here; outline: as §1
[7] = Reducing activity against 2,2-diphenyl-1-picrylhydrazyl with an equimolar amount of the test compound; c = Not reactive; assay type: ADME
[8] = as §2; assay type: ADME; outline: as §3

Row | Structure (SMILES) | Deoxyribose degradation (uM of MDA mM-1) [1] | IC50 [2] | kDPPH [3] | inhibition [4] | further results
1 | O=C1c2c(O)cccc2C(C(=O)CCCc2ccccc2)c2cccc(O)c21 | < 0.2 | 300 nM | 10.1 M⁻¹ s⁻¹ | – | –
2 | O=C1c2c(O)cccc2C(C(=O)Cc2ccc([N+](=O)[O-])cc2)c2cccc(O)c21 | < 0.2 | – | 63.7 M⁻¹ s⁻¹ | – | –
3 | COc1ccc(CCC(=O)C2c3cccc(O)c3C(=O)c3c(O)cccc32)cc1 | 1.4 | 1000 nM | 7.4 M⁻¹ s⁻¹ | – | –
4 | COc1ccc(CCC(=O)C2c3cccc(O)c3C(=O)c3c(O)cccc32)cc1OC | < 0.2 | 17000 nM | 8.7 M⁻¹ s⁻¹ | – | –
5 | O=C1c2c(O)cccc2C(C(=O)Cc2cc(OCc3ccccc3)c(OCc3ccccc3)c(OCc3ccccc3)c2)c2cccc(O)c21 | – | – | 15.3 M⁻¹ s⁻¹ | – | Deoxyribose degradation (uM of MDA mM-1) [5]: < 0.2
6 | O=C1c2c(O)cccc2C(C(=O)Cc2ccccc2)c2cccc(O)c21 | < 0.2 | – | 16.4 M⁻¹ s⁻¹ | – | –
7 | COc1c(OC)c(OC(C)=O)c2cc(Cl)ccc2c1OC(C)=O [LONAPALENE] | – | – | – | – | Deoxyribose degradation (uM of MDA mM-1) [5]: < 0.15; kDPPH [7]: Not Active
8 | O=C1c2c(O)cccc2C(C(=O)/C=C/c2ccc([N+](=O)[O-])cc2)c2cccc(O)c21 | – | 6000 nM | > 100 M⁻¹ s⁻¹ | – | Deoxyribose degradation (uM of MDA mM-1) [5]: 0.88
9 | O=C1c2c(O)cccc2C(C(=O)CCc2ccc(OCc3ccccc3)cc2)c2cccc(O)c21 | < 0.2 | 2000 nM | 8.8 M⁻¹ s⁻¹ | – | –
10 | O=C1c2c(O)cccc2C(C(=O)Cc2ccc(O)cc2)c2cccc(O)c21 | 0.36 | – | 14.7 M⁻¹ s⁻¹ | – | –
11 | CC(Cc1ccc(O)c(O)c1)C(C)Cc1ccc(O)c(O)c1 (configuration not stated) [NORDIHYDROGUAIARETIC ACID] | – | – | > 100 M⁻¹ s⁻¹ | – | Deoxyribose degradation (uM of MDA mM-1) [5]: 0.23
12 | CC(C)(C)c1cc(CC(=O)C2c3cccc(O)c3C(=O)c3c(O)cccc32)cc(C(C)(C)C)c1O | < 0.2 | – | > 100 M⁻¹ s⁻¹ | – | –
13 | O=C1c2c(O)cccc2C(C(=O)CCc2ccc(O)cc2)c2cccc(O)c21 | 2.5 | 1000 nM | 7.8 M⁻¹ s⁻¹ | – | –
14 | CC(=O)Oc1cccc2cc3cccc(OC(C)=O)c3c(OC(C)=O)c12 [TRIACETOXYANTHRENE] | – | – | – | 15% | Deoxyribose degradation (uM of MDA mM-1) [5]: < 0.15; kDPPH [7]: Not Active
15 | COc1ccc(CC(=O)C2c3cccc(O)c3C(=O)c3c(O)cccc32)cc1 | < 0.2 | 500 nM | 15.1 M⁻¹ s⁻¹ | – | –
16 | O=C1c2c(O)cccc2C(C(=O)CCc2ccccc2)c2cccc(O)c21 | < 0.2 | – | 10.3 M⁻¹ s⁻¹ | – | –
17 | O=C1c2c(O)cccc2C(C(=O)CCCCc2ccccc2)c2cccc(O)c21 | < 0.2 | 2000 nM | 10.1 M⁻¹ s⁻¹ | – | –
18 | O=C1c2c(O)cccc2C(C(=O)Cc2ccc(OCc3ccccc3)c(OCc3ccccc3)c2)c2cccc(O)c21 | < 0.2 | – | 15 M⁻¹ s⁻¹ | 34% | –
19 | COc1cc(CCC(=O)C2c3cccc(O)c3C(=O)c3c(O)cccc32)cc(OC)c1OC | < 0.2 | – | 10.3 M⁻¹ s⁻¹ | – | –
20 | O=C1c2c(O)cccc2C(C(=O)Cc2ccc(OCc3ccccc3)cc2)c2cccc(O)c21 | < 0.2 | 600 nM | 13.3 M⁻¹ s⁻¹ | – | –
21 | COc1cccc(/C=C/C(=O)C2c3cccc(O)c3C(=O)c3c(O)cccc32)c1 | – | 3000 nM | > 100 M⁻¹ s⁻¹ | – | –
22 | O=C1c2c(O)cccc2C(C(=O)/C=C/c2ccccc2)c2cccc(O)c21 | – | – | > 100 M⁻¹ s⁻¹ | – | Deoxyribose degradation (uM of MDA mM-1) [5]: 1.66
23 | O=C1c2c(O)cccc2C(C(=O)Cc2cc(O)c(O)c(O)c2)c2cccc(O)c21 | – | – | > 100 M⁻¹ s⁻¹ | – | Deoxyribose degradation (uM of MDA mM-1) [5]: 2.99
24 | O=C1c2c(O)cccc2C(C(=O)Cc2ccc(O)c(O)c2)c2cccc(O)c21 | – | 11000 nM | > 100 M⁻¹ s⁻¹ | – | Deoxyribose degradation (uM of MDA mM-1) [5]: 6.26
25 | O=C1c2c(O)cccc2Cc2cccc(O)c21 [ANTHRALIN] | – | – | 24.2 M⁻¹ s⁻¹ | – | –
26 | O=C1c2c(O)cccc2C(=CCCCCc2ccccc2)c2cccc(O)c21 | < 0.15 | – | < 1 M⁻¹ s⁻¹ | 0% | –
27 | CCCC(=O)C1c2cccc(O)c2C(=O)c2c(O)cccc21 [BUTANTRONE] | 0.24 | 33000 nM | 7 M⁻¹ s⁻¹ | – | –

Second part, led by results:

Row | Deoxyribose degradation (uM of MDA mM-1) [1] | IC50 [2] | kDPPH [3] | inhibition [4] | Structure (SMILES) | further results
28 | < 0.15 | 2000 nM | < 1 M⁻¹ s⁻¹ | – | O=C1c2c(O)cccc2C(=Cc2ccc([N+](=O)[O-])cc2)c2cccc(O)c21 | –
29 | < 0.15 | – | < 1 M⁻¹ s⁻¹ | 33% | O=C1c2c(O)cccc2C(=Cc2ccc(C(F)(F)F)cc2)c2cccc(O)c21 | –
30 | < 0.15 | – | < 1 M⁻¹ s⁻¹ | < 10% | COc1ccc(C=C2c3cccc(O)c3C(=O)c3c(O)cccc32)cc1 | –
31 | < 0.15 | 4000 nM | > 100 M⁻¹ s⁻¹ | – | O=C1c2c(O)cccc2C(=Cc2ccc(O)cc2)c2cccc(O)c21 | –
32 | < 0.15 | – | < 1 M⁻¹ s⁻¹ | – | O=C1c2c(O)cccc2C(=CCCc2ccccc2)c2cccc(O)c21 | –
33 | < 0.15 | – | < 1 M⁻¹ s⁻¹ | – | COc1ccc(CCC=C2c3cccc(O)c3C(=O)c3c(O)cccc32)cc1 | inhibition [6]: 24%
34 | < 0.15 | – | < 1 M⁻¹ s⁻¹ | 23% | Cc1ccc(C=C2c3cccc(O)c3C(=O)c3c(O)cccc32)cc1 | –
35 | < 0.15 | – | < 1 M⁻¹ s⁻¹ | 10% | COc1cc(C=C2c3cccc(O)c3C(=O)c3c(O)cccc32)cc(OC)c1OC | –
36 | – | 500 nM | > 100 M⁻¹ s⁻¹ | – | O=C1c2c(O)cccc2C(=Cc2ccc(O)c(O)c2)c2cccc(O)c21 | Deoxyribose degradation (uM of MDA mM-1) [5]: 0.44
37 | < 0.15 | – | < 1 M⁻¹ s⁻¹ | < 10% | COC(=O)c1ccc(C=C2c3cccc(O)c3C(=O)c3c(O)cccc32)cc1 | –
38 | < 0.15 | – | < 1 M⁻¹ s⁻¹ | < 10% | COc1ccc(C=C2c3cccc(O)c3C(=O)c3c(O)cccc32)cc1OC | –
39 | < 0.15 | – | < 1 M⁻¹ s⁻¹ | 21% | O=C1c2c(O)cccc2C(=CCCCc2ccccc2)c2cccc(O)c21 | –
40 | < 0.15 | – | < 1 M⁻¹ s⁻¹ | 30% | O=C1c2c(O)cccc2C(=CCc2ccccc2)c2cccc(O)c21 | –
41 | – | 400 nM | > 100 M⁻¹ s⁻¹ | – | O=C1c2c(O)cccc2C(=Cc2cc(O)c(O)c(O)c2)c2cccc(O)c21 | Deoxyribose degradation [8]: 6.03 uM of MDA mM-1
42 | < 0.15 | – | < 1 M⁻¹ s⁻¹ | 34% | N#Cc1ccc(C=C2c3cccc(O)c3C(=O)c3c(O)cccc32)cc1 | –
43 | < 0.15 | – | < 1 M⁻¹ s⁻¹ | 34% | O=C1c2c(O)cccc2C(=Cc2ccccc2)c2cccc(O)c21 | –
44 | < 0.15 | – | < 1 M⁻¹ s⁻¹ | < 10% | O=C(O)c1ccc(C=C2c3cccc(O)c3C(=O)c3c(O)cccc32)cc1 | –
